Source: ChEMBL document CHEMBL4715761, “LAT1 activity of carboxylic acid bioisosteres: Evaluation of hydroxamic acids as substrates” (Bioorg Med Chem Lett, 2016)

Columns and labels:
[1] = biological target: T1, Large neutral amino acids transporter small subunit 1 (Homo sapiens, UniProt Q01650); experiment: Inhibition of human LAT1 expressed in HEK293-T-Rex cells assessed as inhibition of [3H]-gabapentin uptake by scintillation counting cis-inhibition assay relative to BCH inhibition (RV = 100%); type: cell-based
[2] = biological target: T1, Large neutral amino acids transporter small subunit 1; experiment: Inhibition of human LAT1 expressed in HEK293-T-Rex cells assessed as inhibition of [3H]-gabapentin uptake at 200 uM by scintillation counting cis-inhibition assay; type: cell-based
Summary of the method: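 HEK cells overexpressing human LAT1; test compound at 200 μM added during [3H]-gabapentin uptake (cis-inhibition). Reported as % inhibition relative to background signal without test compound; cell data at least in triplicate.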

T1 sequence (Q01650 whole entry): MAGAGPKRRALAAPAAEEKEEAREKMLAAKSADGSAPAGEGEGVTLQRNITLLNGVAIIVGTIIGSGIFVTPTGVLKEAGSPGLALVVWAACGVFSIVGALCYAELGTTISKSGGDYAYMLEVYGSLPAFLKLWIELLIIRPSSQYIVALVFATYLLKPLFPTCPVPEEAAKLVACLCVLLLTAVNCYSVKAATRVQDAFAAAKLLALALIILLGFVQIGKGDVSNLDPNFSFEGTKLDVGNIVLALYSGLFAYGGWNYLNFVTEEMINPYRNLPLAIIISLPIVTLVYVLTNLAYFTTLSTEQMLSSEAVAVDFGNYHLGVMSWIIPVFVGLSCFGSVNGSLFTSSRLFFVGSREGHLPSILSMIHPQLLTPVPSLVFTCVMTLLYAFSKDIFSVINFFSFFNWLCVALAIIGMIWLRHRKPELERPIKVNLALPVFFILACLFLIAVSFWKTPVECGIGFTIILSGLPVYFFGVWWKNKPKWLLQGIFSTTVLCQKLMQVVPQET

IC50 [1] [µM] | inhibition [2] [%] | SMILES
> 200 | – | CONC(=O)[C@@H](N)CC(C)C
– | 12 | CS(=O)(=O)NC(=O)[C@@H](N)Cc1ccc(O)cc1
> 200 | 50 | CC(C)C[C@H](N)C(=O)NO
– | 15 | CS(=O)(=O)NC(=O)[C@@H](N)Cc1ccccc1
87 | – | CC(C)C[C@H](N)C(=O)O [LEUCINE]
> 200 | – | CSCC[C@H](N)C(=O)NO
– | 39 | N[C@@H](Cc1ccc(O)cc1)C(=O)NO
> 200 | – | CC[C@H](C)[C@H](N)C(=O)NO
> 200 | 33 | NCC(=O)O [GLYCINE]
180 | – | CSCC[C@H](N)C(=O)O [METHIONINE]
– | 35 | N[C@@H](Cc1c[nH]c2ccccc12)C(=O)NO
> 200 | 38 | NCC(=O)NO
150 | – | CC[C@H](C)[C@H](N)C(=O)O [ISOLEUCINE]
> 200 | – | CC(C)C[C@H](N)C(N)=O

SMILES | IC50 [1] [µM] | inhibition [2] [%]
N[C@@H](Cc1ccccc1)c1nnn[nH]1 | – | 11
